# SIRT5 inh: SIRT5 desuccinylase inhibitors, primary screen, biochemical, fluorescence imaging, single point, set 5 | 1.1% of 330,000 active | inhibition, % at 15 µM | AID 652115, 2013 | NAD-dependent protein deacylase sirtuin-5, mitochondrial (Homo sapiens), Q9NXA8 | Purified SirT5, succinyl-peptide AMC, trypsin-coupled fluorescence; in the data active means inhibition above about 15%; inconclusive means no clear call, values can overlap the other calls
# DENV2 CPE rescue: inhibitors of DENV2 cytopathic effect, primary screen, cell-based, plate reader, single concentration; DENV2-infected cells, cytopathic effect rescue; CPE inhibition, % at 9.99 µM; 1.7% of 350,000 active; in the data active means CPE inhibition above about 20%, passing the limit was not always enough; inconclusive means no clear call, values can overlap the other calls; tested in BHK-21 cells
# E-selectin induc: E-selectin induction in HUVECs, primary screen, imaging, HUVEC, immunofluorescence imaging, single point; normalized: neutral wells 0, TNF-alpha wells 100; AID 686992, 2013; activation, % at 7.58 µM; P16581; 0.37% of 260,000 active;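 active means mean E-selectin-positive cell signal at least 10% of the positive control, reached in at least 60% of replicates, without over 20% cell loss; inconclusive means no rule given, readout overlaps actives, possibly toxicity-flagged; inactive means the rest, including those meeting only one limit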
# Target sequence (P16581 whole entry, looked up): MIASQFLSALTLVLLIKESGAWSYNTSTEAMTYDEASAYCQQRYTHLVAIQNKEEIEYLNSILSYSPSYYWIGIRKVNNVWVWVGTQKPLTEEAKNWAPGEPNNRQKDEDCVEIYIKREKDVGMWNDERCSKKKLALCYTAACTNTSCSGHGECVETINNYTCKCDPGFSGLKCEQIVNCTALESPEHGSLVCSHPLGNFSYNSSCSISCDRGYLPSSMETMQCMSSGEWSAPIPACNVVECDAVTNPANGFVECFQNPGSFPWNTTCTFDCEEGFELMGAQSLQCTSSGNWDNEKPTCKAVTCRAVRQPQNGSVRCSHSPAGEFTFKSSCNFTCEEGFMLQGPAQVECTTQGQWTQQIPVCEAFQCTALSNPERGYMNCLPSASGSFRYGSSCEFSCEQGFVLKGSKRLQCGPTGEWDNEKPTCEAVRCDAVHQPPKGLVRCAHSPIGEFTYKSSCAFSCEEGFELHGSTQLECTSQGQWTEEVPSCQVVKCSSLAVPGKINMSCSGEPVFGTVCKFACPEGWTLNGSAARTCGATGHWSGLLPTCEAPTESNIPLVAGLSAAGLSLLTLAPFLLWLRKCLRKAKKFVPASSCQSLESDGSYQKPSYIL
#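 Test system: HUVEC; input: 3,000 HUVEC/well; measured by: immunofluorescence imaging; read-out: % PE-positive cells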
# Numbers stand for hits; n = inactive; u = inconclusive; x = no result given; ! = repeats disagree. This is a sample that favours compounds with a hit; in the whole collection about 2.9% have one here.
SMILES,SIRT5 inh,DENV2 CPE rescue,E-selectin induc
N#CC1(Nc2cccc(Br)c2)C(=O)Nc2ccccc21 (centres undefined),n,u,x
C[C@H](O)C#Cc1ccc2c(c1)O[C@@H](CN(C)Cc1ccc(-c3ccccc3)cc1)[C@H](C)CN([C@@H](C)CO)S2(=O)=O,17!,n,n
OCCC1CN(Cc2ccc3cccc(F)c3n2)CCN1Cc1ccccc1 (centres undefined),n,n,n
C[C@@H]1CN([C@H](C)CO)C(=O)c2cccc(NC(=O)NC3CCCCC3)c2O[C@H]1CN(C)CC1CCCCC1,n,n,n
C[C@@H]1CCCCO[C@H](CN(C)S(=O)(=O)c2cccs2)[C@@H](C)CN([C@@H](C)CO)C(=O)c2cc(NC(=O)c3ccccc3)ccc2O1,x,23,n
C[C@@H]1CN([C@@H](C)CO)C(=O)c2cc(NC(=O)NC3CCCCC3)ccc2O[C@@H](C)CCCCO[C@@H]1CN(C)C(=O)NC1CCCCC1,n,n,n
COc1ccc([C@@H]2CC=C(C(=O)O)[C@H](c3ccccc3F)N2S(=O)(=O)c2ccc(C)cc2)cc1OC,n,35.6,n
O=C(C[C@H]1CC[C@H]2[C@@H](COC[C@@H](O)CN2C(=O)c2ccc(F)cc2)O1)NCCCN1CCOCC1,n,20,n
COCCNC(=O)c1c(N)[nH]c(C(=O)c2ccc(Br)cc2)c1-c1ccc(Br)cc1,n,33.7,n
Cc1ccc(NC(=S)NC(=O)C2CCC2)cc1C,n,68.9,n
COCCCNC(=O)c1ccc(CN2CCc3ccccc3C2)cc1,23,n,n
C[C@H]1CN([C@@H](C)CO)C(=O)c2ccccc2-c2ccccc2CO[C@@H]1CN(C)C(=O)Nc1ccccc1C(F)(F)F,21,n,n
C[C@@H]1CN([C@@H](C)CO)S(=O)(=O)c2ccc(/C=C/c3ccccc3)cc2O[C@H]1CN(C)C(=O)c1ccc2c(c1)OCO2,27,n,x
O=c1[nH]nc(CNc2ccc(Cl)cc2Cl)c2ccccc12,n,n,n
CC(=O)Oc1ccc(C(=O)Nc2ccccc2C(=O)Nc2ccc(C(=O)O)cc2)cc1,n,n,x
CC(=O)Nc1ccc(/C=N/NC(=O)c2cc(-c3ccco3)nc3ccccc23)cc1,n,n,x
COC(=O)c1cccc(CN2C(=O)C(C)Sc3ccc(C#N)cc32)c1 (centres undefined),x,n,n
CCN(CC)CCNCc1cc(Br)ccc1OCC(=O)NCc1ccccc1,n,n,x
Cc1ccc2c(cnn2C(=O)CCCC(=O)NCc2ccc(Cl)cc2)c1,n,n,n
CN1CCN(CCC(=O)N/N=C/c2cc([N+](=O)[O-])ccc2OC(F)F)CC1,23,n,n
CCN1CCN(C(=O)c2ccc3c(c2)c(C)c(C)n3Cc2ccccc2)CC1,n,n,n
CCCC#Cc1ccc([C@H]2[C@@H](CO)N3CCCCN(S(=O)(=O)Cc4ccccc4)C[C@@H]23)cc1,n,n,n
N#Cc1cncc(C#Cc2ccccc2)c1,n,n,n
Cc1ccccc1-c1ccc([C@H]2[C@@H](CO)N3CCCCN(C(=O)Nc4ccccc4)C[C@@H]23)cc1,n,n,n
Cc1cc(/C=C2/NC(=O)NC2=O)c(C)n1-c1ccc(N2CCOCC2)cc1,n,n,x
SMILES,SIRT5 inh,DENV2 CPE rescue,E-selectin induc
Nc1ccn(C2OC(COP(=O)(O)O)C(O)C2O)c(=O)n1 (centres undefined),n,n,n
Cc1cc(C)n(-c2nnc(Cl)c3ccccc23)n1,n,22.9,n
O=C(Cc1ccc(Cl)cc1Cl)Nc1cccc(S(=O)(=O)Nc2ccccc2F)c1,30,n,n
CCCCc1nc2cc(C(=O)N3CCCCC3COC)ccc2o1 (centres undefined),n,n,n
COc1ccc(NC(=O)Nc2ccc3c(c2)C(=O)N([C@H](C)CO)C[C@@H](C)[C@@H](CN(C)Cc2ccccc2)OCCCC[C@H](C)O3)cc1,21,n,n
N#Cc1c(-c2ccc(Cl)cc2)cc(-c2cccs2)nc1SCC(=O)O,n,n,n
Cc1noc(C)c1NC(=O)N(C)C[C@@H]1Oc2ccc(NS(=O)(=O)c3cn(C)cn3)cc2C(=O)N([C@@H](C)CO)C[C@H]1C,n,n,n
CO[C@H]1CN(C)C(=O)c2cccc(C#N)c2OC[C@H]2O[C@@H](CC[C@H]2OC)CCN(C)C(=O)[C@@H]1C,n,n,n
O=C(NCCc1ccc(Cl)cc1)C1CC(=O)N(C2CCCC2)C1 (centres undefined),n,n,x
CCOC(=O)[C@]12CCCC=C1N(Cc1ccco1)C(=O)[C@H](CC(=O)NCC13CC4CC(CC(C4)C1)C3)C2,n,n,n
O=C(O)C(O)Cc1c[nH]c2ccccc12 (centres undefined),n,n,x
C[C@H]1CN([C@@H](C)CO)C(=O)Cc2cc(NC(=O)C3CCCCC3)ccc2O[C@H]1CN(C)C(=O)Nc1ccc(F)cc1,n,n,n
CCS(=O)(=O)Nc1ccc2c(c1)C(=O)N(C)C[C@@H](OC)[C@H](C)CN[C@H](C)CO2,n,n,n
CC(C)(C)NC(=O)CSc1nnc(-c2ccncc2)o1,n,n,x
CCCc1cn(CC[C@@H]2CC[C@@H](NC(=O)C3CCOCC3)[C@@H](CO)O2)nn1,n,n,n
C[C@H]1CN([C@@H](C)CO)C(=O)c2cc(C#CCN(C)C)cnc2O[C@H]1CN(C)Cc1ccncc1,n,n,n
S=C1NCN(Cc2ccccc2)CN1,n,n,x
C[C@@H]1CN([C@@H](C)CO)C(=O)c2cc(NS(=O)(=O)c3ccccc3)ccc2O[C@@H](C)CCCCO[C@H]1CN(C)Cc1ccc(C(F)(F)F)cc1,18,n,n
C[C@@H]1CN([C@H](C)CO)C(=O)c2cccc(NC(=O)c3ccc(-c4nccs4)cc3)c2O[C@H]1CN(C)Cc1ccc(C(=O)O)cc1,n,n,n
COCC(=O)N1CC[C@@H]2[C@H]1c1cc(C#Cc3ccc(OC)cc3)ccc1N[C@@H]2CO,n,u,n
C[C@@H]1CN([C@@H](C)CO)S(=O)(=O)c2ccc(C#CC3CC3)cc2O[C@@H]1CN(C)C(=O)CC1CC1,n,n,n
CNc1ncnc2c1ncn2[C@H]1CN(Cc2ccc(Cl)cc2)C[C@@H](CO)O1,x,n,n
O=C(c1ccccc1)N1CC[C@H]2[C@H](CO)Nc3ccc(C#Cc4ccccc4F)cc3[C@H]21,n,32,n
CC12CCC(=O)N1C(C(=O)Nc1nc(-c3ccc(F)c(F)c3)cs1)CS2 (centres undefined),15,n,n
COc1ccc(N2C(=O)CCC2=O)c(OC)c1,n,n,n
SMILES,SIRT5 inh,DENV2 CPE rescue,E-selectin induc
CO[C@H]1CN(C)C(=O)c2ccc(NC(=O)C3CC3)cc2OC[C@@H](C)N(Cc2cc(F)ccc2F)C[C@@H]1C,n,n,n
COC(=O)C1=C(C)N(Cc2ccc(F)cc2)C(=S)NC1c1cccc(Br)c1 (centres undefined),n,n,n
CCNC(=O)C[C@H]1CC[C@@H]2[C@H](COC[C@H](O)CN2Cc2ccc(Cl)c(Cl)c2)O1,n,82,n
Cc1ccc2c(c1)C1CN(C)CCC1N2C(=O)COc1ccc(N(C)C(=O)c2ccccc2)cc1 (centres undefined),n,n,x
O=C(Nc1cccnc1)c1cccc(S(=O)(=O)Nc2ccccc2F)c1,n,n,x
CCCN1[C@@H]2c3ccc(-c4ccccc4F)c(=O)n3C[C@@H]2[C@@H](CO)[C@@H]1C(=O)NCC,n,n,n
COc1ccc(CN(C)C[C@@H]2OCCCC[C@H](C)Oc3ccc(NC(=O)Cc4ccccc4)cc3C(=O)N([C@H](C)CO)C[C@@H]2C)cc1,x,27,n
CCCCn1c(N)c(N(CC(C)C)C(=O)CN2C(=O)NC3(CC(C)CC(C)(C)C3)C2=O)c(=O)[nH]c1=O (centres undefined),n,n,n
C[C@@H]1CN([C@H](C)CO)C(=O)c2cccc(NS(=O)(=O)c3cn(C)cn3)c2O[C@H]1CN(C)C(=O)Nc1ccc2c(c1)OCO2,n,72,u
CC(=O)N1CCC(C(=O)N2CCN(S(=O)(=O)c3cccs3)CC2)CC1,n,n,n
Fc1cccc(-c2ccc(C3[C@@H]4CN(Cc5ccccc5F)C[C@H]3N4)cc2)c1 (some centres undefined),n,n,n
